Compound activity from PubChem BioAssay.
Rows were chosen to be rich in hits. Some 2.3% of all compounds tested hit in one or more screens of this group.
TRPC4 act – opens the mouse TRPC4 cation channel; Q9QUQ5; HEK293 TRPC4beta/mu-opioid, Fluo4 calcium fluorescence; hits give high values; B-score at 10 µM; 0.49% of 310,000 active; AID 2237;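 active = B-score above 5 SD of library B-scores, and initial fluorescence ratio not above library mean plus 5 SD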;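 note: positive B-score marks a calcium rise read as TRPC4 activation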
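Material: TRPC4beta and mu-opioid receptor HEK293 stable cells | Incubation: 45 min room-temperature Fluo4 loading, 110 s read | Detection: Kinetic Fluo4 calcium fluorescence | Measure: Integrated baseline-normalised fluorescence ratio, converted to per-well B score | Benchmarks: Low control buffer alone, high control maximal DAMGO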
TRPC6 inh – inhibitors of mouse TRPC6 channel; 1.1% of 310,000 active; HEK293-TRPC6, membrane potential dye, ACh-evoked depolarization; hits give low values; B-score at 10 µM;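 active = B-score under library mean minus 3 SD, initial fluorescence not abnormally high, positive integrated signal ratio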;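 note: B-score derived from integrated fluorescence ratio over the kinetic read; more negative B-score means stronger inhibition of depolarization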
TRPC4 inh – blocks the mouse TRPC4 cation channel; B-score at 10 µM; 0.39% of 300,000 active; AID 2247; HEK293 TRPC4beta/mu-opioid, DAMGO-evoked Fluo4 calcium flux; hits give low values;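 active = B-score over 3 SD under the library average, no early fluorescence shift, positive overall ratio signal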
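Signal: kinetic Fluo4 fluorescence imaging of calcium influx. Material: stable TRPC4beta/mu-opioid receptor HEK293 cells. Probe or stimulus: DAMGO in two steps, submaximal then maximal.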
TRPC6 act – activators of mouse TRPC6 channel; HEK293-TRPC6 membrane potential dye fluorescence; hits give high values; B-score at 10 µM; 0.13% of 310,000 active;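 active = B-score of the integrated fluorescence ratio above library mean plus 3 SD, and starting fluorescence ratio within library mean plus 5 SD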;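 note: higher score means more depolarization so channel activation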
TRPC4 potent – allosterically enhances the mouse TRPC4 cation channel | Q9QUQ5 | HEK293 TRPC4beta/mu-opioid, DAMGO EC20, Fluo-4 Ca2+ flux; hits give high values | B-score at 10 µM | 0.42% of 310,000 active | AID 2227;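 active = B-score of calcium response area above 5 SD of library B-scores, with initial fluorescence ratio within 5 SD of library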;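 note: B-score of integrated fluorescence ratio over time as area under calcium response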
TRPC4 spec 2 – second selectivity test of TRPC6 inhibitors: effect on mouse TRPC4. shares compounds with TRPC6 inh. HEK293 TRPC4/MOR, membrane potential dye fluorescence; channel activated by saturating DAMGO dose. inhibition, % at 10 µM. 42% of 920 active. AID 2776;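 active = compounds whose fluorescence signal differed from control wells by over 3 SD, either direction, in both duplicate plates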
TRPC4 spec – tests whether TRPC6 inhibitors also affect mouse TRPC4; shares compounds with TRPC6 inh; HEK293 TRPC4/mu-opioid, membrane potential fluorescence; activity change, negative = inhibition, % at 10 µM; 61% of 920 active;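 active = rise or fall in signal beyond 3 SD of buffer-only wells in both replicate plates, either sign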;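 note: integrated kinetic ratio of fluorescence range over baseline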
HEK293 MPD ctr 2-1 – second check of TRPC6 inhibitor effects in parental HEK293 cells; shares compounds with TRPC6 inh; parental HEK293 membrane potential dye fluorescence; maximal acetylcholine challenge after compound addition; signal change vs control, % at 10 µM; 31% of 920 active;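 active = membrane potential signal moving either way by over 3 SD of the maximum-effect control, in both duplicate plates, meaning non-specific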
HEK293 MPD ctr-1 – parental HEK293 nonspecific activity of TRPC6 inhibitors | parental HEK293 membrane potential dye fluorescence | shares compounds with TRPC6 inh | 60% of 920 active | membrane potential signal change, % at 10 µM | AID 2780;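 active = membrane potential signal shifting up or down by more than 3 SD of buffer-only wells, on both duplicate plates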
HEK293 MPD ctr-2 – counter-screen for TRPC6 modulators: effect in parental HEK293 cells; shares compounds with TRPC6 inh; membrane potential dye fluorescence; membrane potential signal change, % at 10 µM; 51% of 2,400 active; AID 488924;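 active = membrane potential signal moves up or down beyond 5 SD from buffer-only wells, on both duplicate plates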
HEK293 MPD ctr 2-2 – second check of TRPC6 modulator effects in parental HEK293 cells; inhibition, % at 10 µM; AID 488926; shares compounds with TRPC6 inh; 14% of 2,400 active; membrane potential dye fluorescence; after compound, maximal acetylcholine stimulation;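 active = membrane potential signal drops by more than 5 SD from the mean control signal, in both duplicate plates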;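 note: plate controls were acetylcholine ECmax control wells for no effect and buffer only wells for full effect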
TRPC4 ctr mod – mouse TRPC4 off-target activity of TRPC6 modulators | shares compounds with TRPC6 inh | HEK293 TRPC4/mu-opioid, membrane potential fluorescence | percent change from control (negative = decrease, positive = increase), % at 10 µM | 69% of 2,400 active;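 active = membrane potential signal moved up or down beyond 5 SD of buffer control wells, in both duplicate plates, actives on both sides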;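 note: plate controls were assay buffer wells for no effect and DAMGO maximal-effect wells for full effect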
TRPC4/MOR inh 2 – second selectivity test of TRPC6 modulators against mouse TRPC4; shares compounds with TRPC6 inh; HEK293 TRPC4/mu-opioid, membrane potential dye fluorescence; stimulated with maximal-effect DAMGO; inhibition, % at 10 µM; 55% of 2,400 active;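 active = drop in membrane potential signal beyond 5 SD of the control wells in both duplicate plates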;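 note: TRPC4 counter screen for TRPC6 hits run under conditions tuned for TRPC6 not TRPC4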
TRPC6 block conf – confirmation of mouse TRPC6 inhibitors; shares compounds with TRPC6 inh; HEK293-TRPC6, membrane potential dye, ACh-evoked depolarization; inhibition, % at 10 µM; 43% of 3,300 active; AID 488960;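 active = fluorescence ratio falls more than 5 SD below the full-stimulation control mean, in both duplicate runs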;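 note: integrated fluorescence ratio of peak minus minimum over baseline after agonist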
TRPC6 act conf – confirmation of mouse TRPC6 activators; HEK293-TRPC6 membrane potential dye fluorescence, FDSS; activation, % at 10 µM; shares compounds with TRPC6 inh; 11% of 2,800 active;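 active = ratio signal rise beyond 5 SD above unstimulated control wells' mean, seen in both duplicate runs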;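 note: plate controls were buffer EC0 wells for no effect and acetylcholine ECmax response for full effect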
Active calls of the source: *; i = inactive; / = no result given; + = active, no number.

SMILES	TRPC4 act	TRPC6 inh	TRPC4 inh	TRPC6 act	TRPC4 potent	HEK293 MPD ctr-2	HEK293 MPD ctr 2-2	TRPC4 ctr mod	TRPC4/MOR inh 2	TRPC6 block conf	TRPC6 act conf	others
O=[N+]([O-])c1ccc(OCCCCN2CCc3ccccc3C2)cc1	i	-8.4*	i	i	i	/	/	/	/	i	i	TRPC4 spec 2=44%*;TRPC4 spec=i;HEK293 MPD ctr 2-1=i;HEK293 MPD ctr-1=i
CC(C)OCC1CC(CC(=O)Nc2ccc([N+](=O)[O-])cc2)C(=O)O1 (stereo not drawn)	i	i	i	i	i	/	/	/	/	/	/
Cc1onc(-c2c(Cl)cccc2Cl)c1C(=O)N1CCc2ccccc21	i	-5.1*	i	i	i	i	i	12%*	i	i	i
COc1ccc(C(=O)C2CCCN(Cc3cccn3-c3nccs3)C2)cc1OC (stereo not drawn)	i	-5.2*	i	i	i	i	i	i	68%*	i	i
C#CC[N+]1(CC#Cc2cccc(C)c2)CCCCC1	i	i	i	i	i	/	/	/	/	/	/
O=C(Nc1ccccc1N1CCOCC1)c1cccc2c(Br)cccc12	i	i	i	i	i	/	/	/	/	/	/
C=CC1=C2C=C(C3CC3)N(CCCN(CC)CC)C=C2C(=O)C(C)(OC(=O)c2ccco2)C1=O (stereo not drawn)	i	i	i	i	i	/	/	/	/	/	/
CN(C)c1ccc(/C=C/C(=O)c2c(O)c3ccccc3oc2=O)cc1	102*	i	i	131*	i	+	+	492%*	144%*	/	944%*
Nc1nc(N2CCCCC2)nc(N2CCCCC2)n1	i	i	i	i	i	/	/	/	/	/	/
CC(=O)c1cccc(Nc2cc(C)nc3c(C)cccc23)c1	i	-5.4*	i	i	i	-122%*	57%*	-26%*	52%*	52%*	i
O=C(NC1CC1)C1CC(=O)N(c2ccc(F)cc2)C1 (stereo not drawn)	i	i	i	i	i	/	/	/	/	/	/
CCOC(=O)c1c(C)oc2c(CC(=O)c3ccccc3)c(Cl)c(O)c(O)c12	i	-9*	i	i	i	/	/	/	/	i	i	TRPC4 spec 2=i;TRPC4 spec=i;HEK293 MPD ctr 2-1=i;HEK293 MPD ctr-1=i
CN(C)CC[n+]1ccc(C(=O)c2ccccc2)cc1	i	i	i	i	i	/	/	/	/	/	/
